Experimental data: ChEMBL document CHEMBL4609998 (Bioorg Med Chem, 2020)
Activity calls are given as the source filed them. The rule behind the calls is not given here.

Legend:
[1] = test system: T98; test: Antiproliferative activity against human T98 cells assessed as reduction in cell viability incubated for 5 days by Prestoblue reagent based assay; assay type: functional; settings: T98, 120 h
Outline: (§1)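 Glioma lines in DMEM/10% FBS/2 mM glutamine: U87 at 1 × 10^3 and T98 at 5 × 10^2 cells/well, incubated 48 h, then treated over 1–30,000 nM for 5 d. PrestoBlue viability; EC50 calculated from dose-response curves. Mean ± SEM, 3 independent experiments in triplicate.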

[2] = test system: U-87 MG; test: Antiproliferative activity against human U87 cells assessed as reduction in cell viability at 3 to 300 uM incubated for 5 days by Prestoblue reagent based assay; assay type: functional; settings: U-87MG ATCC
Outline: (§2)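 Library screen: U87 (1 × 10^3/well) and T98 (5 × 10^2/well) cells seeded 48 h ahead, then exposed for 5 d to three concentrations (3, 30 and 300 μM). Viability by PrestoBlue; EC50 derived from the resulting dose-response curves. Means of three independent experiments in triplicate.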

[3] = test system: T98; test: Antiproliferative activity against human T98 cells assessed as reduction in cell viability at 3 to 300 uM incubated for 5 days by Prestoblue reagent based assay; assay type: functional; outline: as §2
[4] = test system: U-87 MG; test: Antiproliferative activity against human U87 cells assessed as reduction in cell viability incubated for 5 days by Prestoblue reagent based assay; assay type: functional, U-87MG ATCC; settings: 120 h; outline: as §1
[5] = organism: Homo sapiens; test: Antiproliferative activity against human G317 cell spheroid assessed as reduction in cell viability incubated for 8 days; assay type: functional
Outline: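 G317 patient-derived glioma cells (4 × 10^3) spun into ultra-low attachment round-bottom wells (1000g, 4 °C, 10 min), left 2 days to form spheroids, then exposed to inhibitors at 4 concentrations from 10 nM to 10 μM for 8 days. Imaged on day 10; spheroid area quantified by image analysis. Mean ± SEM of 6 spheroids from two cultures.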

[6] = test system: U-87 MG; test: Antiproliferative activity against human U87 cells assessed as reduction in cell viability at 1 to 30000 nM incubated for 5 days by Prestoblue reagent based assay; assay type: functional; settings: U-87MG ATCC; outline: as §1
[7] = test system: T98; test: Antiproliferative activity against human T98 cells assessed as reduction in cell viability at 1 to 30000 nM incubated for 5 days by Prestoblue reagent based assay; assay type: functional; outline: as §1
[8] = test system: T98; test: Synergistic antiproliferative activity against human T98 cells assessed as reduction in cell viability at 100 nM in presence of GDC0941 incubated for 5 days by Prestoblue reagent based assay; assay type: functional
[9] = test system: T98; test: Antiproliferative activity against human T98 cells assessed as reduction in cell viability at 1 to 1000 nM incubated for 5 days by Prestoblue reagent based assay; assay type: functional
Outline: (§3)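 U87 (1 × 10^3/well) or T98 (5 × 10^2/well) cells, grown in DMEM with 10% FBS and 2 mM glutamine, plated 48 h before dosing at 1–1,000 nM. Viability read with PrestoBlue at day 5; EC50 values taken from dose-response curves. Mean ± SEM, three independent experiments in triplicate.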

[10] = test system: U-87 MG; test: Antiproliferative activity against human U87 cells assessed as reduction in cell viability at 1 to 1000 nM incubated for 5 days by Prestoblue reagent based assay; assay type: functional; settings: U-87MG ATCC; outline: as §3
[11] = test system: T98; test: Synergistic antiproliferative activity against human T98 cells assessed as reduction in cell viability at 10 to 1000 nM in presence of GDC0941 incubated for 5 days by Prestoblue reagent based assay; assay type: functional
[12] = test system: U-87 MG; test: Synergistic antiproliferative activity against human U87 cells assessed as reduction in cell viability at 10 to 1000 nM in presence of GDC0941 incubated for 5 days by Prestoblue reagent based assay; assay type: functional; settings: U-87MG ATCC

Nc1nc2cc(-c3nn(CC4CCCO4)c4ncnc(N)c34)ccc2o1 (stereo unspecified)
EC50 [1]: 100 to 150 nM
inhibition [2]: Active
inhibition [3]: Active
EC50 [4]: 100 to 150 nM

CCc1c2c(nc3ccc(O)cc13)-c1cc3c(c(=O)n1C2)COC(=O)[C@]3(O)CC
inhibition [5]: Dose-dependent effect

CNc1ncc2c(-c3ccc4oc(N)nc4c3)nn(CC3CCCC3)c2n1
inhibition [6]: Active
inhibition [7]: Active

Nc1nc2cc(-c3nn(C[C@@H]4CCCO4)c4ncnc(N)c34)ccc2o1
EC50 [1]: 100 to 150 nM
inhibition [2]: Active
inhibition [3]: Active
EC50 [4]: 100 to 150 nM

Nc1nc2cc(-c3nn(C[C@H]4CCCO4)c4ncnc(N)c34)ccc2o1
EC50 [1]: 100 to 150 nM
inhibition [2]: Active
inhibition [3]: Active
EC50 [4]: 100 to 150 nM

Nc1nc2cc(-c3nn(CC4OCCO4)c4ncnc(N)c34)ccc2o1
EC50 [1]: 100 to 150 nM
inhibition [2]: Active
inhibition [3]: Active
EC50 [4]: 100 to 150 nM

CC(C)n1nc(-c2ccc3oc(N)nc3c2)c2c(N)ncnc21
inhibition [5]: Dose-dependent effect

COC(Cn1nc(-c2ccc3oc(N)nc3c2)c2c(N)ncnc21)OC
EC50 [1]: 100 to 150 nM
inhibition [2]: Active
inhibition [3]: Active
EC50 [4]: 100 to 150 nM

CCOC(Cn1nc(-c2ccc3oc(N)nc3c2)c2c(N)ncnc21)OCC
Activity [8]: Active
inhibition [9]: Active
EC50 [1]: 100 to 150 nM
inhibition [2]: Active
inhibition [3]: Active
inhibition [10]: Active
inhibition [5]: Dose-dependent effect
EC50 [4]: 100 to 150 nM

Nc1ncnc2c1c(-c1cnc3[nH]ccc3c1)nn2CC1CCCC1
inhibition [6]: Active
inhibition [7]: Active

Nc1nc2cc(-c3nn(CC4CCCC4)c4ncnc(N)c34)ccc2o1
inhibition [9]: Active
inhibition [2]: Active
inhibition [3]: Active
Activity [11]: Active
Activity [12]: Active
inhibition [10]: Active
inhibition [5]: Dose-dependent effect
